This note sets out measurements from article PMC7641749 (Nucleic Acids Research, 2020).

The experiment deals with ERH. Briefly: Co-immunoprecipitation and Western blot of DGCR8 mutants and fragments with ERH. Format: binding, human. The note with it: co-IP / Western blot, overexpressed DGCR8 mutants, HEK293E, RNase A. The gist of the method: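 HEK293E cells at 50% confluence were transfected with 5 μg total of Flag-, HA- or myc-tagged plasmids using branched/linear PEI (1:1) and harvested after 2 days. Anti-Flag, anti-HA or protein G-bound anti-myc beads were incubated with lysate 1–2 h at 4°C, washed three times and eluted in SDS buffer for western blot.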
On the technique in general: Immunoblotting shows a protein as a band on a membrane.

B1: DG115–773: 1–114 aa of DGCR8 was deleted (protein)
chain: LKDVKISVSFTESCRSKDRKVLYTGAERDVRAECGLLLSPVSGDVHACPFGGSVGDGVGIGGESADKKDEENELDQEKRVEYAVLDELEDFTDNLELDEEGAGGFTAKAIVQRDRVDEEALNFPYEDDFDNDVDALLEEGLCAPKKRRTEEKYGGDSDHPSDGETSVQPMMTKIKTVLKSRGRPPTEPLPDGWIMTFHNSGVPVYLHRESRVVTWSRPYFLGTGSIRKHDPPLSSIPCLHYKKMKDNEEREQSSDLTPSGDVSPVKPLSRSAELEFPLDEPDSMGADPGPPDEKDPLGAEAAPGALGQVKAKVEVCKDESVDLEEFRSYLEKRFDFEQVTVKKFRTWAERRQFNREMKRKQAESERPILPANQKLITLSVQDAPTKKEFVINPNGKSEVCILHEYMQRVLKVRPVYNFFECENPSEPFGASVTIDGVTYGSGTASSKKLAKNKAARATLEILIPDFVKQTSEEKPKDSEELEYFNHISIEDSRVYELTSKAGLLSPYQILHECLKRNHGMGDTSIKFEVVPGKNQKSEYVMACGKHTVRGWCKNKRVGKQLASQKILQLLHPHVKNWGSLLRMYGRESSKMVKQETSDKSVIELQQYAKKNKPNLHILSKLQEEMKRLAEEREETRKKPKMSIVASAQPGGEPLCTVDV
Turning to B1, the “interaction with ERH” value was “could not pull down ERH”.

B2: DG_Ala mut: V105A/F108A/L112A/L114A/L115A (protein)
chain: METDESPSPLPCGPAGEAVMESRARPFQALPREQSPPPPLQTSSGAEVMDVGSGGDGQSELPAEDPFNFYGASLLSKGSFSKGRLLIDPNCSGHSPRTARHAPAARKASPDAKAAKDVKISVSFTESCRSKDRKVLYTGAERDVRAECGLLLSPVSGDVHACPFGGSVGDGVGIGGESADKKDEENELDQEKRVEYAVLDELEDFTDNLELDEEGAGGFTAKAIVQRDRVDEEALNFPYEDDFDNDVDALLEEGLCAPKKRRTEEKYGGDSDHPSDGETSVQPMMTKIKTVLKSRGRPPTEPLPDGWIMTFHNSGVPVYLHRESRVVTWSRPYFLGTGSIRKHDPPLSSIPCLHYKKMKDNEEREQSSDLTPSGDVSPVKPLSRSAELEFPLDEPDSMGADPGPPDEKDPLGAEAAPGALGQVKAKVEVCKDESVDLEEFRSYLEKRFDFEQVTVKKFRTWAERRQFNREMKRKQAESERPILPANQKLITLSVQDAPTKKEFVINPNGKSEVCILHEYMQRVLKVRPVYNFFECENPSEPFGASVTIDGVTYGSGTASSKKLAKNKAARATLEILIPDFVKQTSEEKPKDSEELEYFNHISIEDSRVYELTSKAGLLSPYQILHECLKRNHGMGDTSIKFEVVPGKNQKSEYVMACGKHTVRGWCKNKRVGKQLASQKILQLLHPHVKNWGSLLRMYGRESSKMVKQETSDKSVIELQQYAKKNKPNLHILSKLQEEMKRLAEEREETRKKPKMSIVASAQPGGEPLCTVDV
Take B2: the “interaction with ERH” value is given as “impaired in ERH binding”.

B3: DGΔ96–115: 96–115 aa of DGCR8 was removed (protein)
chain: METDESPSPLPCGPAGEAVMESRARPFQALPREQSPPPPLQTSSGAEVMDVGSGGDGQSELPAEDPFNFYGASLLSKGSFSKGRLLIDPNCSGHSKDVKISVSFTESCRSKDRKVLYTGAERDVRAECGLLLSPVSGDVHACPFGGSVGDGVGIGGESADKKDEENELDQEKRVEYAVLDELEDFTDNLELDEEGAGGFTAKAIVQRDRVDEEALNFPYEDDFDNDVDALLEEGLCAPKKRRTEEKYGGDSDHPSDGETSVQPMMTKIKTVLKSRGRPPTEPLPDGWIMTFHNSGVPVYLHRESRVVTWSRPYFLGTGSIRKHDPPLSSIPCLHYKKMKDNEEREQSSDLTPSGDVSPVKPLSRSAELEFPLDEPDSMGADPGPPDEKDPLGAEAAPGALGQVKAKVEVCKDESVDLEEFRSYLEKRFDFEQVTVKKFRTWAERRQFNREMKRKQAESERPILPANQKLITLSVQDAPTKKEFVINPNGKSEVCILHEYMQRVLKVRPVYNFFECENPSEPFGASVTIDGVTYGSGTASSKKLAKNKAARATLEILIPDFVKQTSEEKPKDSEELEYFNHISIEDSRVYELTSKAGLLSPYQILHECLKRNHGMGDTSIKFEVVPGKNQKSEYVMACGKHTVRGWCKNKRVGKQLASQKILQLLHPHVKNWGSLLRMYGRESSKMVKQETSDKSVIELQQYAKKNKPNLHILSKLQEEMKRLAEEREETRKKPKMSIVASAQPGGEPLCTVDV
As for B3, the “interaction with ERH” value is “could not pull down ERH”.

B4: Deletion of the N-terminus of DGCR8 (1–275 aa): DGCR8 with deletion of 1–275 aa (protein, UniProt Q8WYQ5 276-773, looked up, fragment)
chain: DGETSVQPMMTKIKTVLKSRGRPPTEPLPDGWIMTFHNSGVPVYLHRESRVVTWSRPYFLGTGSIRKHDPPLSSIPCLHYKKMKDNEEREQSSDLTPSGDVSPVKPLSRSAELEFPLDEPDSMGADPGPPDEKDPLGAEAAPGALGQVKAKVEVCKDESVDLEEFRSYLEKRFDFEQVTVKKFRTWAERRQFNREMKRKQAESERPILPANQKLITLSVQDAPTKKEFVINPNGKSEVCILHEYMQRVLKVRPVYNFFECENPSEPFGASVTIDGVTYGSGTASSKKLAKNKAARATLEILIPDFVKQTSEEKPKDSEELEYFNHISIEDSRVYELTSKAGLLSPYQILHECLKRNHGMGDTSIKFEVVPGKNQKSEYVMACGKHTVRGWCKNKRVGKQLASQKILQLLHPHVKNWGSLLRMYGRESSKMVKQETSDKSVIELQQYAKKNKPNLHILSKLQEEMKRLAEEREETRKKPKMSIVASAQPGGEPLCTVDV
As to B4, the “interaction with ERH” value is reported as “abrogated the interaction”.
